The values that follow come from ChEMBL document CHEMBL1122950, “Structure-activity relationships of C-terminal tri- and tetrapeptide fragments that inhibit gastrin activity” (J Med Chem, 1985).

Experiment [1] has as its target T1, Gastrin/cholecystokinin type B receptor (Rattus norvegicus) (UniProt P30553).
T1 sequence (whole entry): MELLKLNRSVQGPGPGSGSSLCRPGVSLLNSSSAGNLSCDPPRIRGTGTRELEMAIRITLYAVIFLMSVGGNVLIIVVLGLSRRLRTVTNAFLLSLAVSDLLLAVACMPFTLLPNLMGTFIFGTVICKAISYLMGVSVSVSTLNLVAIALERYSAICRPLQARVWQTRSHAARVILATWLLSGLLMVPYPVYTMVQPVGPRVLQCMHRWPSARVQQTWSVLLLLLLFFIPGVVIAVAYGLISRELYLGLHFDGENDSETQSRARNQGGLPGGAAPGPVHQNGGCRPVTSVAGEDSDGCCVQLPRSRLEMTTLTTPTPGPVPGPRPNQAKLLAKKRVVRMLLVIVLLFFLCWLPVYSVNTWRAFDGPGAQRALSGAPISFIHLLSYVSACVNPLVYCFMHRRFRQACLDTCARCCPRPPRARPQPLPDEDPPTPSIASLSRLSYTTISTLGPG
Put plainly: Inhibition of gastrin stimulated acid secretion in in situ perfused rat stomach. In kind it is functional, tissue-based. Summed up:
(§1)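 In situ perfused stomach (Ghosh and Schild method) in urethane-anesthetized rats, with urethane given ip, or im and ip for some analogues. Acid secretion was stimulated by gastrin and test peptides were given in vivo. Antagonism is expressed as ED50 in μM/kg.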

The species entered for another experiment is Rattus norvegicus. Put plainly: Inhibition of gastrin stimulated acid secretion in the in situ perfused rat stomach; Inactive. The format is functional, organism-based. Summed up: as §1

Active and inactive are the calls of the source. No cut-off for these calls is given here. Where a SMILES comes first, the peptide text is derived from it.

Broadly, the ED50 is the dose at which the effect has come halfway, by size or by number of responders. As to `CC(C)CC(NC(=O)[C@H](Cc1c[nH]c2ccccc12)NC(=O)OC(C)(C)C)C(=O)N[C@@H](CC(=O)O)C(N)=O` (stereo not given in full), in experiment [1], it took a dose of 15 µmol/kg to reach the 50% effect level (ED50).

`CC(C)C[C@H](NC(=O)[C@H](Cc1c[nH]c2ccccc12)NC(=O)OC(C)(C)C)C(=O)N[C@H](CC(=O)O)C(N)=O` showed an ED50 in experiment [1] of 17 µmol/kg.

With `CCCN(CCC)C(=O)C(CCC(=O)O)NC(=O)c1ccccc1` (stereo not given), the ED50 in experiment [1] came out at 350 µmol/kg.

`O=C(N[C@@H](Cc1c[nH]c2ccccc12)C(=O)O)c1ccc(Cl)cc1`: in experiment [1], the ED50 is 170 µmol/kg.

In experiment [1], `CSCC[C@H](NC(=O)[C@H](Cc1c[nH]c2ccccc12)NC(=O)CNC(=O)OC(C)(C)C)C(=O)N[C@@H](CC(=O)O)C(N)=O` (HELM PEPTIDE1{[CC(C)(C)OC(=O)[*:2]].G.W.M.D.[am]}$$$$V2.0) returned an ED50 of 8 µmol/kg.

Compound `C[C@H](NC(=O)[C@H](Cc1c[nH]c2ccccc12)NC(=O)OC(C)(C)C)C(=O)N[C@@H](CC(=O)O)C(N)=O` (HELM PEPTIDE1{[CC(C)(C)OC(=O)[*:2]].W.A.D.[am]}$$$$V2.0) showed an ED50 in experiment [1] of 30 µmol/kg.

In experiment [1], `CC(C)(C)OC(=O)N[C@@H](Cc1c[nH]c2ccccc12)C(=O)N[C@@H](Cc1ccccc1)C(=O)N[C@@H](CC(=O)O)C(N)=O` (HELM PEPTIDE1{[CC(C)(C)OC(=O)[*:2]].W.F.D.[am]}$$$$V2.0) had an ED50 of 26.5 µmol/kg.

The compound `CC(C)(C)OC(=O)N[C@@H](Cc1c[nH]c2ccccc12)C(=O)NCC(=O)N[C@@H](CC(=O)O)C(N)=O` (HELM PEPTIDE1{[CC(C)(C)OC(=O)[*:2]].W.G.D.[am]}$$$$V2.0) had an ED50 in experiment [1] of 60 µmol/kg.

As for `CC[C@H](C)[C@H](NC(=O)[C@H](Cc1c[nH]c2ccccc12)NC(=O)OC(C)(C)C)C(=O)N[C@@H](CC(=O)O)C(N)=O` (HELM PEPTIDE1{[CC(C)(C)OC(=O)[*:2]].W.I.D.[am]}$$$$V2.0), the ED50 in experiment [1] was 25 µmol/kg.

The compound `CC(C)C[C@H](NC(=O)[C@H](Cc1c[nH]c2ccccc12)NC(=O)OC(C)(C)C)C(=O)N[C@@H](C)C(N)=O` (HELM PEPTIDE1{[CC(C)(C)OC(=O)[*:2]].W.L.A.[am]}$$$$V2.0) registered a 50% effective dose (ED50) in experiment [1] of 150 µmol/kg.

Regarding `CC(C)C[C@H](NC(=O)[C@H](Cc1c[nH]c2ccccc12)NC(=O)OC(C)(C)C)C(=O)N[C@@H](CC(=O)O)C(=O)N(C)C` (HELM PEPTIDE1{[CC(C)(C)OC(=O)[*:2]].W.L.D.[CN(C)[*:1]]}$$$$V2.0), the ED50 in experiment [1] amounted to 10 µmol/kg.

In the case of `CC(C)C[C@H](NC(=O)[C@H](Cc1c[nH]c2ccccc12)NC(=O)OC(C)(C)C)C(=O)N[C@@H](CC(=O)OCc1ccccc1)C(N)=O` (HELM PEPTIDE1{[CC(C)(C)OC(=O)[*:2]].W.L.D.[am]}|CHEM1{[c1ccc(CO[*:1])cc1]}$PEPTIDE1,CHEM1,4:R3-1:R1$$$V2.0), the ED50 result in the experiment listed under Rattus norvegicus was “inactive”.

Take `CC(C)C[C@H](NC(=O)[C@H](Cc1c[nH]c2ccccc12)NC(=O)OC(C)(C)C)C(=O)N[C@@H](CC(=O)O)C(=O)O` (HELM PEPTIDE1{[CC(C)(C)OC(=O)[*:2]].W.L.D}$$$$V2.0): it took a dose of 27.3 µmol/kg to reach the 50% effect level in experiment [1] (ED50).

As to `CC(C)C[C@H](NC(=O)[C@H](Cc1c[nH]c2ccccc12)NC(=O)OC(C)(C)C)C(=O)N[C@@H](CCC(=O)O)C(N)=O` (HELM PEPTIDE1{[CC(C)(C)OC(=O)[*:2]].W.L.E.[am]}$$$$V2.0), in experiment [1], the 50% effect level (ED50) was put at a dose of 11 µmol/kg.

In experiment [1], `CC(C)C[C@H](NC(=O)[C@H](Cc1c[nH]c2ccccc12)NC(=O)OC(C)(C)C)C(=O)N[C@@H](CC(N)=O)C(=O)O` (HELM PEPTIDE1{[CC(C)(C)OC(=O)[*:2]].W.L.N}$$$$V2.0) returned an ED50 of 19 µmol/kg.

For the compound `CSCC[C@H](NC(=O)[C@H](Cc1c[nH]c2ccccc12)NC(=O)OC(C)(C)C)C(=O)N[C@@H](CC(=O)O)C(N)=O` (HELM PEPTIDE1{[CC(C)(C)OC(=O)[*:2]].W.M.D.[am]}$$$$V2.0), the 50% effect level in experiment [1] (ED50) was put at a dose of 14 µmol/kg.

Turning to `CSCC[C@H](NC(=O)[C@H](Cc1c[nH]c2ccccc12)NC(=O)OC(C)(C)C)C(=O)N[C@@H](CC(=O)OCc1ccccc1)C(N)=O` (HELM PEPTIDE1{[CC(C)(C)OC(=O)[*:2]].W.M.D.[am]}|CHEM1{[c1ccc(CO[*:1])cc1]}$PEPTIDE1,CHEM1,4:R3-1:R1$$$V2.0), in the experiment filed under Rattus norvegicus, the ED50 result was “inactive”.

Take `CC(C)(C)OC(=O)N[C@@H](Cc1c[nH]c2ccccc12)C(=O)N1CCC[C@H]1C(=O)N[C@@H](CC(=O)O)C(N)=O` (HELM PEPTIDE1{[CC(C)(C)OC(=O)[*:2]].W.P.D.[am]}$$$$V2.0): the 50% effect level in experiment [1] (ED50) was put at a dose of 15 µmol/kg.

In experiment [1], `CCCC[C@H](NC(=O)[C@H](Cc1c[nH]c2ccccc12)NC(=O)OC(C)(C)C)C(=O)N[C@@H](CC(=O)O)C(N)=O` (HELM PEPTIDE1{[CC(C)(C)OC(=O)[*:2]].W.[Nle].D.[am]}$$$$V2.0) yielded an ED50 of 14 µmol/kg.

With `CC(C)C[C@H](NC(=O)[C@H](Cc1c[nH]c2ccccc12)NC(=O)OCc1ccccc1)C(=O)N[C@@H](CC(=O)O)C(N)=O` (HELM PEPTIDE1{[O=C(OCc1ccccc1)[*:2]].W.L.D.[am]}$$$$V2.0), the ED50 in experiment [1] turned out to be 38 µmol/kg.
